# According to ChEMBL document CHEMBL3272325, “Structure-activity relationships of dimeric Catharanthus alkaloids. 1. Deacetylvinblastine amide (vindesine) sulfate” (J Med Chem, 1978):
# Legend:
# [1] = Antitumor activity against mouse Ridgeway osteogenic sarcoma cells allografted in mouse at 1 to 2 mg/kg/day, ip; format: functional; details: route intraperitoneal
# In short: (§1)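 Sulfate salts given ip on days 1-9 against ROS and GLS in mice; tumor growth scored as percent inhibition versus controls (+++ = 75-100%, ++ = 50-75%, ± = under 25%).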
# [2] = Antitumor activity against mouse Gardner lymphosarcoma cell allografted in mouse at 1.0 to 2.0 mg/kg/day, ip; format: functional; details: route intraperitoneal; in short: as §1
smiles,measurement,setting,value
CC[C@]1(O)C[C@@H]2C[C@H](c3cc4c(cc3OC)N(C)[C@H]3[C@@](O)(C(=O)NN)[C@H](O)[C@]5(CC)C=CCN6CC[C@]43[C@@H]65)c3[nH]c4ccccc4c3CCN(C2)C1,TGI,[1],<25%
same,TGI,[2],<25%
